Screening results deposited in PubChem by The Scripps Research Institute Molecular Screening Center.
CHRM4 PAM: positive allosteric modulators of human muscarinic M4 receptor; 360,000 compounds, 0.4% hits; AID 624126; CHO-K1 hM4/Gqi5, Fluo-8 calcium fluorescence, ACh EC20; 0% = ACh EC20, 100% = maximal ACh; activation, % at 3 µM; P08173;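 active = activation above its plate's cutoff, the mean activation of sample wells plus 3 SD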
Target sequence (P08173 whole entry, looked up): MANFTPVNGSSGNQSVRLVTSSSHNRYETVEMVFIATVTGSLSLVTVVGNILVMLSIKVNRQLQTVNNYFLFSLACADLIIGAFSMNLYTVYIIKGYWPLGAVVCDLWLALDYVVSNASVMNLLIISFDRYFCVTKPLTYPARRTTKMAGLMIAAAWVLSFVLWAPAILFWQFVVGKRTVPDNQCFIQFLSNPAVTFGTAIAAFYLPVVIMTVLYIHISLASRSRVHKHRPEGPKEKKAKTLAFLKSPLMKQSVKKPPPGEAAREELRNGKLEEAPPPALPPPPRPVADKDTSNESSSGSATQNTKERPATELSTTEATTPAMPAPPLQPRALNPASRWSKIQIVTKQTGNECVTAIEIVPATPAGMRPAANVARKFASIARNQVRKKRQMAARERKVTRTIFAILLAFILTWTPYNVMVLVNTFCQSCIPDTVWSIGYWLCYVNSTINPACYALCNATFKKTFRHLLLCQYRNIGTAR
CHRM5 PAM: potentiates acetylcholine response at human M5 receptor; activation, % at 3 µM; CHO-K1 hM5, Fluo-8 calcium, ACh EC20 PAM; 0% = ACh EC20, 100% = ACh EC100; 360,000 compounds, 0.3% hits; P08912; AID 624038;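 active = activation above the run cutoff, the mean activation of all test compounds plus 3 SD, cut at about 18% in these data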
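system = human M5 receptor in CHO-K1 cells | compound = one concentration, 3 µM final (nominal) | schedule = Post-acetylcholine fluorescence recording 140 s | signal = Fluo-8 calcium dye fluorescence, kinetic read | benchmarks = low control EC20 acetylcholine (0%), high control EC100 acetylcholine (100%) | repeats = singlicate, one well per test compound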
CHRM5 antagonist: CHRM5 antagonism in calcium assay; P08912; CHO-hM5 cells, Fluo-8 calcium fluorescence, ACh EC80; inhibition, % at 3 µM; 360,000 compounds, 0.59% hits; AID 624040;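 active = inhibition above a per-plate cutoff, the mean of that plate's test compounds plus 3 SD, cut at about 27% in these data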;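 also: 0% = acetylcholine EC80 with DMSO and 100% = DMSO without agonist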
CHRM4 antagonist: antagonists of human muscarinic M4 receptor (CHRM4). CHO-hM4 cells, ACh EC80, Fluo-8 calcium fluorescence. AID 624125. 360,000 compounds, 0.73% hits. inhibition, % at 3 µM;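 active = inhibition above its plate's cutoff, the mean inhibition of sample wells plus 3 SD, cut at about 27% in these data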;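 also: 0% = acetylcholine EC80 with DMSO and 100% = DMSO without agonist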
CHRM5 agonist: agonists of human muscarinic M5 receptor (CHRM5). P08912. CHO-K1 hM5 cells, Fluo-8 calcium fluorescence; 0% DMSO wells, 100% maximal acetylcholine response. activation, % at 3 µM. 360,000 compounds, 0.19% hits;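 active = activation above the run's mean over test compounds plus 3 SD, cut at about 23% in these data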;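 also: signal is peak over basal fluorescence ratio across the kinetic read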
M4 ag: agonists of human muscarinic M4 receptor (CHRM4). AID 624127. P08173. 360,000 compounds, 0.14% hits. CHO-K1 hM4/Gqi5, Fluo-8 calcium fluorescence; vehicle 0%, full acetylcholine response 100%. activation, % at 3 µM;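 active = activation above the run mean over all test wells plus 3 SD, cut at about 32% in these data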;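 also: peak over basal fluorescence ratio per well then scaled between controls; 0% = DMSO wells and 100% = acetylcholine at EC100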
* hit, by the source's call. Only some compounds are listed: those with a hit (about 1.8% of all), similar ones and a draw of the others.

SMILES	CHRM4 PAM	CHRM5 PAM	CHRM5 antagonist	CHRM4 antagonist	CHRM5 agonist	M4 ag
CC/C(CC(C)(C)c1ccccc1)=N\O	-5	3	0	7	-2	0
CC1=NS(=O)(=O)NC(C)(C)C1	5	-5	8	-4	0	0
CCn1c(NC(=O)C(C)C)c(-c2cccs2)c(=O)c2ccccc21	-2	5	-3	-6	6	1
COc1ccc(C(=O)C2CCCN(C(=O)c3cccc(Cn4cccn4)c3)C2)cc1F (stereo not given)	1	-5	21	-7	0	6
O=C1CN(C(=O)c2cccc(F)c2)C(c2ccc(F)cc2)c2cc(F)ccc2N1 (stereo not given)	-19	-23	14	52*	-8	8
CC(O)CN(CC(C)O)c1ccc2c(c1)Cc1cc([N+](=O)[O-])ccc1-2 (stereo not given)	-14	-37	73*	34*	527*	90*
COc1ccc2c(c1)[C@H]1[C@H](CO2)[C@H](c2ccccc2)[C@]2(C)C(=O)Nc3ccc(C)cc3C(=O)N12	-7	-7	10	-2	-10	1
Cc1cccc(C(=O)NCCC(=O)NCc2ccccc2Cl)c1	-1	-4	10	12	-3	1
COc1ccc(S(=O)(=O)n2cccc2)cc1OC	-5	2	3	7	-2	1
CC(C)(CN1CCN(c2ccccc2)CC1)NS(=O)(=O)c1ccccc1	14	-3	-2	31*	-2	4
Cc1nn(C)c(C)c1N1C(=O)c2cccc3c(Br)ccc(c23)C1=O	-2	1	4	7	-1	6
CCOC(=O)C=C1CCN(c2ncc(C(F)(F)F)cc2Cl)CC1	-3	-6	5	-4	0	0
COc1ccc(-c2csc(N(CCCN(C)C)C(=O)c3ccc(C)cc3)n2)cc1	49*	7	-7	49*	-7	23
COCCOC(=O)c1c(N)n(CCCN2CCOCC2)c2nc3ccccc3nc12	10	19*	-6	10	4	1
CSc1ccc(C(=O)C2CCCN(Cc3ccc(N4CCNC4=O)cc3)C2)cc1 (stereo not given)	-22	-14	-4	70*	-11	2
Cc1ccc(OCC(=O)OC(C)C(=O)NC2CCCCC2C)cc1C (stereo not given)	8	1	-7	-21	4	0
O=C(O)c1cc(C(=O)O)cc(N2C(=O)CSC2=S)c1	17*	13	-8	5	-6	1
COc1ccc(-c2[nH]c(-c3ccc(C)cc3)nc2SCC(=O)NCc2ccco2)cc1OC	21*	4	-9	-24	-2	0
Cc1ccc(C)c(S(=O)(=O)N2CCC(c3nc4c(nnn4Cc4ccc(F)cc4)c(=O)[nH]3)CC2)c1	-22	1	4	49*	-3	0
Cc1ccc(NS(=O)(=O)c2cc(Br)cnc2N)cc1C	-15	-18	100*	97*	-10	3
CCCCCC(=O)N1C[C@H](n2cc(C3CC3)nn2)[C@@H](O)C[C@@H]1c1ccccc1	6	1	4	-20	0	2
O=C1NC[C@@H](CCCCN2C[C@H](Cc3ccc(O)cc3)N(CCc3ccc(O)cc3)C(=O)C2=O)N(CCc2ccc(O)cc2)C1=O	8	0	-4	-7	2	3
NC1=NC[C@H](Cc2ccc(O)cc2)N1CCC12CC3CC(CC(C3)C1)C2	-19	-8	7	46*	-12	2
CC1=C(C)/C(=N\OS(=O)(=O)c2ccc(C)cc2)C=CC1=O	-9	3	24	60*	13	12
Cc1cnc(CNC(=O)c2ccc3sc([C@H]4C[C@H](O)[C@@H](CO)O4)nc3c2)cn1	2	5	-1	-5	2	1
SMILES	CHRM4 PAM	CHRM5 PAM	CHRM5 antagonist	CHRM4 antagonist	CHRM5 agonist	M4 ag
CC(C(O)C12CC3CC(CC(C3)C1)C2)N1CCCCC1 (stereo not given)	-19	-1	6	40*	-11	0
C[C@@]12C(=O)Nc3cc(Cl)ccc3C(=O)N1[C@H]1c3ccccc3OC[C@@H]1[C@@H]2c1ccccc1	-17	-15	9	33*	-2	3
CCCCNC(=O)COCc1cc(-c2ccc3c(c2)OCO3)on1	15*	-6	8	-5	-1	6
CN(CCC#N)C(=O)c1cc2c(s1)-c1ccccc1SC2	4	-1	7	-6	-3	2
CC(=O)NCCNc1nc(NCc2cccs2)nc2ccsc12	-7	-4	0	1	2	5
CC(/C=N/n1c(-c2ccc(Cl)cc2)n[nH]c1=S)=C\c1ccco1	0	-4	2	2	2	0
Nc1nc(N)nc(-c2cc(O)ccc2O)n1	8	0	3	-4	2	1
Cc1ccc(-c2nnc(CSc3nnc(C)s3)o2)cc1	5	19*	8	-13	-2	0
COC(=O)C1(C(=O)OC)c2ccccc2N(S(=O)(=O)c2ccc(C)cc2)C1CC(=O)c1ccccc1 (stereo not given)	-7	-3	0	0	1	3
O=C1Nc2ccc(Br)cc2C1(O)c1ccccc1 (stereo not given)	0	-1	-3	-17	0	6
Cc1cc(NC(=O)c2ccccc2)ccc1NC(=O)Cc1ccccc1	-1	-4	19	-5	-3	1
O=C(c1c(F)cccc1F)N(Cc1ccccn1)C1CC1	18*	2	2	-2	-3	1
CNC(=O)OCc1nc(SC2CCCCO2)n(C)c1COC(=O)NC (stereo not given)	11	-2	2	-3	2	1
Cc1ccccc1OCC(O)Cn1c(=N)n(Cc2ccccc2)c2ccccc21 (stereo not given)	-28	-7	15	27*	5	25
OC(c1cc(-c2cccc(Cl)c2)nc2ccccc12)C1CCCCN1 (stereo not given)	11	-1	8	37*	3	23
Cc1c(C(=O)Nc2ccc(S(=O)(=O)Nc3ncccn3)cc2)oc2ccc(F)cc12	1	-2	21	8	-3	0
Oc1ccc(-c2cc(-c3ccc(O)cc3)nc(-c3ccccc3)n2)cc1	34*	-7	17	23	-1	6
